Measured values: ChEMBL document CHEMBL1926577, “Novel 1,3,4-heterodiazole analogues: synthesis and in-vitro antitumor activity” (2012)

Assays:
Format in all cases: functional
[1] = system: SF-295; assay: Growth inhibition of human SF295 cells at 10 uM after 48 hrs by coulter counter method; conditions: SF-295, 48 h, read-out: GI
How it was run: (§1)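 NCI 60-cell-line panel, single dose. Compound dissolved first in DMSO, then diluted in phosphate-buffered saline so that every final dilution held under 1% DMSO. Duplicate wells received cells at 6 × 10⁴ cells/ml. Controls held PBS/DMSO at the same dilution. Plates were incubated 48 h at 37 °C under 5% CO₂. Cells were then diluted 10-fold in saline and counted on a Coulter counter, with counts corrected for the dilution. Results are given as percent growth inhibition.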

[2] = system: K562; assay: Growth inhibition of human K562 cells at 10 uM after 48 hrs by coulter counter method; conditions: K562, 48 h, read-out: GI; how it was run: as §1
[3] = system: T47D; assay: Growth inhibition of human T47D cells at 10 uM after 48 hrs by coulter counter method; conditions: read-out: GI; how it was run: as §1
[4] = system: IGROV-1; assay: Growth inhibition of human IGROV1 cells at 10 uM after 48 hrs by coulter counter method; conditions: IGROV-1, 48 h, read-out: GI; how it was run: as §1
[5] = system: MDA-MB-468; assay: Growth inhibition of human MDA-MB-468 cells at 10 uM after 48 hrs by coulter counter method; conditions: MDA-MB-468, 48 h, read-out: GI; how it was run: as §1
[6] = system: M14; assay: Growth inhibition of human M14 cells at 10 uM after 48 hrs by coulter counter method; conditions: M14, 48 h, read-out: GI; how it was run: as §1
[7] = system: EKVX; assay: Growth inhibition of human EKVX cells at 10 uM after 48 hrs by coulter counter method; conditions: read-out: GI; how it was run: as §1
[8] = system: NCI-H226; assay: Growth inhibition of human NCI-H226 cells at 10 uM after 48 hrs by coulter counter method; conditions: NCI-H226, 48 h, read-out: GI; how it was run: as §1
[9] = system: ACHN; assay: Growth inhibition of human ACHN cells at 10 uM after 48 hrs by coulter counter method; conditions: read-out: GI; how it was run: as §1
[10] = system: RPMI-8226; assay: Growth inhibition of human RPMI8226 cells at 10 uM after 48 hrs by coulter counter method; conditions: RPMI-8226, 48 h, read-out: GI; how it was run: as §1
[11] = system: SK-MEL-28; assay: Growth inhibition of human SK-MEL-28 cells at 10 uM after 48 hrs by coulter counter method; conditions: SK-MEL-28, 48 h, read-out: GI; how it was run: as §1
[12] = system: NCI-H23; assay: Growth inhibition of human NCI-H23 cells at 10 uM after 48 hrs by coulter counter method; conditions: NCI-H23, 48 h, read-out: GI; how it was run: as §1
[13] = system: CCRF-CEM; assay: Growth inhibition of human CCRF-CEM cells at 10 uM after 48 hrs by coulter counter method; conditions: read-out: GI; how it was run: as §1
[14] = system: TK-10; assay: Growth inhibition of human TK10 cells at 10 uM after 48 hrs by coulter counter method; conditions: TK-10, 48 h, read-out: GI; how it was run: as §1
[15] = system: SN12C; assay: Growth inhibition of human SN12C cells at 10 uM after 48 hrs by coulter counter method; conditions: read-out: GI; how it was run: as §1
[16] = system: SK-MEL-2; assay: Growth inhibition of human SK-MEL-2 cells at 10 uM after 48 hrs by coulter counter method; conditions: SK-MEL-2, 48 h, read-out: GI; how it was run: as §1
[17] = system: BT-549; assay: Growth inhibition of human BT549 cells at 10 uM after 48 hrs by coulter counter method; conditions: BT-549, 48 h, read-out: GI; how it was run: as §1
[18] = system: MOLT-4; assay: Growth inhibition of human MOLT4 cells at 10 uM after 48 hrs by coulter counter method; conditions: MOLT-4, 48 h, read-out: GI; how it was run: as §1
[19] = system: MDA-MB-435; assay: Growth inhibition of human MDA-MB-435 cells at 10 uM after 48 hrs by coulter counter method; conditions: MDA-MB-435, 48 h, read-out: GI; how it was run: as §1
[20] = system: NCI/ADR-RES; assay: Growth inhibition of human NCI/ADR-RES cells at 10 uM after 48 hrs by coulter counter method; conditions: read-out: GI; how it was run: as §1
[21] = system: A498; assay: Growth inhibition of human A498 cells at 10 uM after 48 hrs by coulter counter method; conditions: A498, 48 h, read-out: GI; how it was run: as §1
[22] = system: KM12; assay: Growth inhibition of human KM12 cells at 10 uM after 48 hrs by coulter counter method; conditions: KM12, 48 h, read-out: GI; how it was run: as §1
[23] = system: SNB-75; assay: Growth inhibition of human SNB75 cells at 10 uM after 48 hrs by coulter counter method; conditions: SNB-75, 48 h, read-out: GI; how it was run: as §1
[24] = system: PC-3; assay: Growth inhibition of human PC3 cells at 10 uM after 48 hrs by coulter counter method; conditions: PC-3, 48 h, read-out: GI; how it was run: as §1
[25] = system: NCI-H322M; assay: Growth inhibition of human NCI-H322M cells at 10 uM after 48 hrs by coulter counter method; conditions: read-out: GI; how it was run: as §1
[26] = system: U-251; assay: Growth inhibition of human U251 cells at 10 uM after 48 hrs by coulter counter method; conditions: U-251, 48 h, read-out: GI; how it was run: as §1
[27] = system: UO-31; assay: Growth inhibition of human UO31 cells at 10 uM after 48 hrs by coulter counter method; conditions: UO-31, 48 h, read-out: GI; how it was run: as §1
[28] = system: OVCAR-8; assay: Growth inhibition of human OVCAR8 cells at 10 uM after 48 hrs by coulter counter method; conditions: OVCAR-8, 48 h, read-out: GI; how it was run: as §1
[29] = system: MCF7; assay: Growth inhibition of human MCF7 cells at 10 uM after 48 hrs by coulter counter method; conditions: MCF7, 48 h, read-out: GI; how it was run: as §1
[30] = system: UACC-62; assay: Growth inhibition of human UACC62 cells at 10 uM after 48 hrs by coulter counter method; conditions: UACC-62, 48 h, read-out: GI; how it was run: as §1
[31] = system: SR; assay: Growth inhibition of human SR cells at 10 uM after 48 hrs by coulter counter method; conditions: read-out: GI; how it was run: as §1
[32] = system: NCI-H522; assay: Growth inhibition of human NCI-H522 cells at 10 uM after 48 hrs by coulter counter method; conditions: NCI-H522, 48 h, read-out: GI; how it was run: as §1
[33] = system: CAKI-1; assay: Growth inhibition of human Caki1 cells at 10 uM after 48 hrs by coulter counter method; conditions: CAKI-1, 48 h, read-out: GI; how it was run: as §1
[34] = system: HCT-116; assay: Growth inhibition of human HCT116 cells at 10 uM after 48 hrs by coulter counter method; conditions: HCT-116, 48 h, read-out: GI; how it was run: as §1
[35] = system: LOX IMVI; assay: Growth inhibition of human LOXIMVI cells at 10 uM after 48 hrs by coulter counter method; conditions: read-out: GI; how it was run: as §1
[36] = system: UACC-257; assay: Growth inhibition of human UACC257 cells at 10 uM after 48 hrs by coulter counter method; conditions: UACC-257, 48 h, read-out: GI; how it was run: as §1
[37] = system: SF-268; assay: Growth inhibition of human SF268 cells at 10 uM after 48 hrs by coulter counter method; conditions: SF-268, 48 h, read-out: GI; how it was run: as §1
[38] = system: HL-60(TB); assay: Growth inhibition of human HL-60(TB) cells at 10 uM after 48 hrs by coulter counter method; conditions: HL-60, 48 h, read-out: GI
How it was run: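 Single-dose screen on the NCI 60-line panel (leukemia subpanel). Compound is dissolved in DMSO and diluted in PBS, with final DMSO below 1%. Duplicate wells hold 6 × 10⁴ cells/ml at 37 °C, 5% CO₂, for 48 h. Cells are counted by Coulter counter after 10-fold saline dilution. Read-out is percent growth versus PBS/DMSO controls, expressed as % growth inhibition.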

[39] = system: HCT-15; assay: Growth inhibition of human HCT15 cells at 10 uM after 48 hrs by coulter counter method; conditions: HCT-15, 48 h, read-out: GI; how it was run: as §1
[40] = system: A549; assay: Growth inhibition of human A549 cells at 10 uM after 48 hrs by coulter counter method; conditions: A549, 48 h, read-out: GI; how it was run: as §1
[41] = system: SNB-19; assay: Growth inhibition of human SNB19 cells at 10 uM after 48 hrs by coulter counter method; conditions: SNB-19, 48 h, read-out: GI; how it was run: as §1
[42] = system: SK-MEL-5; assay: Growth inhibition of human SK-MEL-5 cells at 10 uM after 48 hrs by coulter counter method; conditions: SK-MEL-5, 48 h, read-out: GI; how it was run: as §1
[43] = system: HT-29; assay: Growth inhibition of human HT-29 cells at 10 uM after 48 hrs by coulter counter method; conditions: HT-29, 48 h, read-out: GI; how it was run: as §1
[44] = system: Malme-3M; assay: Growth inhibition of human MALME-3M cells at 10 uM after 48 hrs by coulter counter method; conditions: read-out: GI; how it was run: as §1
[45] = system: 786-0; assay: Growth inhibition of human 786-0 cells at 10 uM after 48 hrs by coulter counter method; conditions: 786-0, 48 h, read-out: GI; how it was run: as §1

O=C1CN2N=C(c3ccc(Cl)cc3)OC2=N1
inhibition of growth at 10 µM [1]: < 10% | inhibition of growth at 10 µM [2]: 17.2% | inhibition of growth at 10 µM [3]: < 10% | inhibition of growth at 10 µM [4]: < 10% | inhibition of growth at 10 µM [5]: < 10% | inhibition of growth at 10 µM [6]: < 10% | inhibition of growth at 10 µM [7]: < 10% | inhibition of growth at 10 µM [8]: < 10% | inhibition of growth at 10 µM [9]: < 10% | inhibition of growth at 10 µM [10]: < 10% | inhibition of growth at 10 µM [11]: < 10% | inhibition of growth at 10 µM [12]: < 10% | inhibition of growth at 10 µM [13]: < 10% | inhibition of growth at 10 µM [14]: < 10% | inhibition of growth at 10 µM [15]: < 10% | inhibition of growth at 10 µM [16]: < 10% | inhibition of growth at 10 µM [17]: < 10% | inhibition of growth at 10 µM [18]: < 10% | inhibition of growth at 10 µM [19]: < 10% | inhibition of growth at 10 µM [20]: < 10% | inhibition of growth at 10 µM [21]: < 10% | inhibition of growth at 10 µM [22]: < 10% | inhibition of growth at 10 µM [23]: < 10% | inhibition of growth at 10 µM [24]: < 10% | inhibition of growth at 10 µM [25]: < 10% | inhibition of growth at 10 µM [26]: < 10% | inhibition of growth at 10 µM [27]: 26.8% | inhibition of growth at 10 µM [28]: < 10% | inhibition of growth at 10 µM [29]: < 10% | inhibition of growth at 10 µM [30]: < 10% | inhibition of growth at 10 µM [31]: < 10% | inhibition of growth at 10 µM [32]: 18.9% | inhibition of growth at 10 µM [33]: < 10% | inhibition of growth at 10 µM [34]: < 10% | inhibition of growth at 10 µM [35]: < 10% | inhibition of growth at 10 µM [36]: < 10% | inhibition of growth at 10 µM [37]: < 10% | inhibition of growth at 10 µM [38]: < 10% | inhibition of growth at 10 µM [39]: < 10% | inhibition of growth at 10 µM [40]: < 10% | inhibition of growth at 10 µM [41]: < 10% | inhibition of growth at 10 µM [42]: < 10% | inhibition of growth at 10 µM [43]: < 10% | inhibition of growth at 10 µM [44]: < 10% | inhibition of growth at 10 µM [45]: < 10%
